According to ChEMBL document CHEMBL5058577, “EUbOPEN Chemogenomics Library 2 (Multiplex)” (2022):

System: HEK-293T
Assay: Multiplex assay against HEK293T
Format: toxicity, cell-based
Conditions: human
In short: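 Cells were classed with CellPathfinder machine-learning gating, first as Hoechst high-intensity objects or normal cells, then (normal cells) as healthy, pyknosed or fragmented nuclei, and finally (pyknosed cells) as mitotic or apoptotic. Staining of live cells at seeding used Hoechst33342, BioTracker Green Microtubule Cytoskeleton Dye, MitoTracker Red and Annexin V Alexa Fluor 680, with imaging on a CQ1 microscope at 37°C and 5% CO2 after compound addition. Tubulin, mitochondrial-mass and membrane-permeability phenotypes are per cents of healthy-nucleus cells.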

[1] = 12 h, 1 µM, compound concentration 1 uM, replicate 1
[2] = 12 h, 1 µM, compound concentration 1 uM, replicate 2
[3] = 12 h, 10 µM, compound concentration 10 uM, replicate 1
[4] = 12 h, 10 µM, compound concentration 10 uM, replicate 2
[5] = 24 h, 1 µM, compound concentration 1 uM, replicate 1
[6] = 24 h, 1 µM, compound concentration 1 uM, replicate 2
[7] = 24 h, 10 µM, compound concentration 10 uM, replicate 1
[8] = 24 h, 10 µM, compound concentration 10 uM, replicate 2
[9] = 48 h, 1 µM, compound concentration 1 uM, replicate 1
[10] = 48 h, 1 µM, compound concentration 1 uM, replicate 2
[11] = 48 h, 10 µM, compound concentration 10 uM, replicate 1
[12] = 48 h, 10 µM, compound concentration 10 uM, replicate 2

Compound: N#Cc1c(N)nc(SCc2csc(-c3ccc(Cl)cc3)n2)c(C#N)c1-c1ccc(OCCO)cc1 [CAPADENOSON]
- Population Apoptotic (%) [1]: 36%
- Population Fragmented Nuclei (%) [1]: 6%
- Population Healthy Nuclei (%) [1]: 79%
- Population Hoechst High Intensity Objects (%) [1]: 8%
- Population Membrane Permeable-Phenotype (%) [1]: 0%
- Population Mitochondria Different-Phenotype (%) [1]: 59%
- Population Mitotic Cells (%) [1]: 63%
- Population Normal (%) [1]: 91%
- Population Pyknosed Nuclei (%) [1]: 13%
- Population Tubulin-Different-Phenotype (%) [1]: 44%
- Total Cell Count [1]: 373
- Population Apoptotic (%) [2]: 54%
- Population Healthy Nuclei (%) [2]: 80%
- Population Hoechst High Intensity Objects (%) [2]: 4%
- Population Mitochondria Different-Phenotype (%) [2]: 60%
- Population Mitotic Cells (%) [2]: 45%
- Population Normal (%) [2]: 95%
- Population Pyknosed Nuclei (%) [2]: 12%
- Population Tubulin-Different-Phenotype (%) [2]: 34%
- Total Cell Count [2]: 375
- Population Apoptotic (%) [3]: 57%
- Population Fragmented Nuclei (%) [3]: 7%
- Population Healthy Nuclei (%) [3]: 75%
- Population Hoechst High Intensity Objects (%) [3]: 12%
- Population Membrane Permeable-Phenotype (%) [3]: 0%
- Population Mitochondria Different-Phenotype (%) [3]: 82%
- Population Mitotic Cells (%) [3]: 42%
- Population Normal (%) [3]: 87%
- Population Pyknosed Nuclei (%) [3]: 17%
- Population Tubulin-Different-Phenotype (%) [3]: 62%
- Total Cell Count [3]: 307
- Population Apoptotic (%) [4]: 70%
- Population Fragmented Nuclei (%) [4]: 6%
- Population Healthy Nuclei (%) [4]: 73%
- Population Hoechst High Intensity Objects (%) [4]: 14%
- Population Membrane Permeable-Phenotype (%) [4]: 1%
- Population Mitochondria Different-Phenotype (%) [4]: 85%
- Population Mitotic Cells (%) [4]: 29%
- Population Normal (%) [4]: 85%
- Population Pyknosed Nuclei (%) [4]: 20%
- Population Tubulin-Different-Phenotype (%) [4]: 63%
- Total Cell Count [4]: 388
- Population Apoptotic (%) [5]: 36%
- Population Fragmented Nuclei (%) [5]: 5%
- Population Healthy Nuclei (%) [5]: 76%
- Population Hoechst High Intensity Objects (%) [5]: 6%
- Population Membrane Permeable-Phenotype (%) [5]: 2%
- Population Mitochondria Different-Phenotype (%) [5]: 38%
- Population Mitotic Cells (%) [5]: 63%
- Population Normal (%) [5]: 93%
- Population Pyknosed Nuclei (%) [5]: 17%
- Population Tubulin-Different-Phenotype (%) [5]: 34%
- Total Cell Count [5]: 450
- Population Apoptotic (%) [6]: 37%
- Population Fragmented Nuclei (%) [6]: 7%
- Population Healthy Nuclei (%) [6]: 79%
- Population Hoechst High Intensity Objects (%) [6]: 4%
- Population Membrane Permeable-Phenotype (%) [6]: 0%
- Population Mitochondria Different-Phenotype (%) [6]: 44%
- Population Mitotic Cells (%) [6]: 62%
- Population Normal (%) [6]: 95%
- Population Pyknosed Nuclei (%) [6]: 12%
- Population Tubulin-Different-Phenotype (%) [6]: 23%
- Total Cell Count [6]: 456
- Population Apoptotic (%) [7]: 65%
- Population Fragmented Nuclei (%) [7]: 8%
- Population Healthy Nuclei (%) [7]: 68%
- Population Hoechst High Intensity Objects (%) [7]: 14%
- Population Membrane Permeable-Phenotype (%) [7]: 0%
- Population Mitochondria Different-Phenotype (%) [7]: 94%
- Population Mitotic Cells (%) [7]: 34%
- Population Normal (%) [7]: 85%
- Population Pyknosed Nuclei (%) [7]: 22%
- Population Tubulin-Different-Phenotype (%) [7]: 62%
- Total Cell Count [7]: 319
- Population Apoptotic (%) [8]: 73%
- Population Fragmented Nuclei (%) [8]: 4%
- Population Hoechst High Intensity Objects (%) [8]: 13%
- Population Mitochondria Different-Phenotype (%) [8]: 89%
- Population Mitotic Cells (%) [8]: 26%
- Population Normal (%) [8]: 86%
- Population Pyknosed Nuclei (%) [8]: 26%
- Population Tubulin-Different-Phenotype (%) [8]: 61%
- Total Cell Count [8]: 391
- Population Apoptotic (%) [9]: 31%
- Population Fragmented Nuclei (%) [9]: 10%
- Population Healthy Nuclei (%) [9]: 79%
- Population Hoechst High Intensity Objects (%) [9]: 4%
- Population Membrane Permeable-Phenotype (%) [9]: 1%
- Population Mitochondria Different-Phenotype (%) [9]: 32%
- Population Mitotic Cells (%) [9]: 68%
- Population Normal (%) [9]: 95%
- Population Pyknosed Nuclei (%) [9]: 10%
- Population Tubulin-Different-Phenotype (%) [9]: 23%
- Total Cell Count [9]: 621
- Population Apoptotic (%) [10]: 32%
- Population Fragmented Nuclei (%) [10]: 11%
- Population Healthy Nuclei (%) [10]: 80%
- Population Hoechst High Intensity Objects (%) [10]: 3%
- Population Membrane Permeable-Phenotype (%) [10]: 2%
- Population Mitochondria Different-Phenotype (%) [10]: 23%
- Population Mitotic Cells (%) [10]: 67%
- Population Normal (%) [10]: 96%
- Population Pyknosed Nuclei (%) [10]: 8%
- Population Tubulin-Different-Phenotype (%) [10]: 18%
- Total Cell Count [10]: 787
- Population Apoptotic (%) [11]: 66%
- Population Fragmented Nuclei (%) [11]: 11%
- Population Healthy Nuclei (%) [11]: 68%
- Population Hoechst High Intensity Objects (%) [11]: 12%
- Population Membrane Permeable-Phenotype (%) [11]: 0%
- Population Mitochondria Different-Phenotype (%) [11]: 89%
- Population Mitotic Cells (%) [11]: 33%
- Population Normal (%) [11]: 87%
- Population Pyknosed Nuclei (%) [11]: 20%
- Population Tubulin-Different-Phenotype (%) [11]: 67%
- Total Cell Count [11]: 406
- Population Apoptotic (%) [12]: 63%
- Population Fragmented Nuclei (%) [12]: 12%
- Population Healthy Nuclei (%) [12]: 73%
- Population Hoechst High Intensity Objects (%) [12]: 10%
- Population Mitochondria Different-Phenotype (%) [12]: 88%
- Population Mitotic Cells (%) [12]: 36%
- Population Normal (%) [12]: 89%
- Population Pyknosed Nuclei (%) [12]: 14%
- Population Tubulin-Different-Phenotype (%) [12]: 64%
- Total Cell Count [12]: 423
